Results: ChEMBL document CHEMBL1773048, “Synthesis of glycopeptide dendrimers, dimerization and affinity for Concanavalin A” (Bioorg Med Chem, 2011)
Where a SMILES comes first, the peptide text is derived from it. Bridges are numbered along the chain shown (N, C = ends). Roman numbers before positions name the chains, in order. [ ]: non-standard residue; d: D form. The star is where a group is joined. αMan = OC[C@H]1O[C@H](*)[C@@H](O)[C@@H](O)[C@@H]1O; Mpa = O=C(O)CCS

Key:
[1] = Ratio of methyl alpha-D-mannoside IC50 to compound IC50 for binding affinity to Concanavalin A
In short: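 Relative potency is IC50 of methyl α-D-mannoside divided by inhibitor IC50. The reference is measured under the same conditions on the same plate by enhanced-sensitivity ELLA, and reference IC50 values are corrected to a common experimental value.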

[2] = Ratio of methyl alpha-D-mannoside IC50 to compound IC50 for binding affinity to Concanavalin A per carbohydrate moiety
In short: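 Valency-normalised relative potency is IC50 of methyl α-D-mannoside divided by (inhibitor IC50 × n), where n is the number of mannose units. The reference IC50 is measured on the same plate by enhanced-sensitivity ELLA.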

[3] = Displacement of yeast mannan from Concanavalin A by Enzyme-linked lectin assay
In short: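 Enhanced-sensitivity ELLA. Yeast mannan (10 µg/mL in PBS with CaCl2 and MnCl2) is coated overnight on plates and blocked 1 h at 37 °C with PBS containing 10 mg/mL BSA. Two-fold serial dilutions of inhibitor are preincubated 1 h at 37 °C with biotinylated Con A (5 µg/mL), transferred to the plates and incubated 1 h at 37 °C. Preformed Neutravidin–biotin-HRP is added for 1 h, then ABTS/H2O2 at pH 4.0. A415 is read after 5 min. IC50 is taken at 50% inhibition, at least triplicate.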

SMILES	Ratio IC50 [1]	Ratio IC50 [2]	IC50 [3]
N=C(N)NCCC[C@H](NC(=O)[C@H](CCCCNC(=O)[C@H](Cc1ccc(O)cc1)NC(=O)CCS[C@@H]1O[C@@H](CO)[C@H](O)[C@@H](O)[C@H]1O)NC(=O)[C@H](Cc1ccc(O)cc1)NC(=O)CCS[C@H]1O[C@H](CO)[C@@H](O)[C@H](O)[C@@H]1O)C(=O)NCCCC[C@H](NC(=O)[C@H](CCCNC(=N)N)NC(=O)[C@H](CCCCNC(=O)[C@H](Cc1ccc(O)cc1)NC(=O)CCS[C@H]1O[C@H](CO)[C@@H](O)[C@H](O)[C@@H]1O)NC(=O)[C@H](Cc1ccc(O)cc1)NC(=O)CCS[C@H]1O[C@H](CO)[C@@H](O)[C@H](O)[C@@H]1O)C(N)=O	14.3	3.6	92 µM
O=[N+]([O-])c1ccc(O[C@H]2O[C@H](CO)[C@@H](O)[C@H](O)[C@@H]2O)cc1	2.1	2.1	644 µM
NC(=O)[C@H](CCC(=O)O)NC(=O)[C@H](CCCCNC(=O)[C@H](CCCCNC(=O)[C@H](Cc1ccc(O)cc1)NC(=O)CCS[C@H]1O[C@H](CO)[C@@H](O)[C@H](O)[C@@H]1O)NC(=O)[C@H](Cc1ccc(O)cc1)NC(=O)CCS[C@@H]1O[C@@H](CO)[C@H](O)[C@@H](O)[C@H]1O)NC(=O)[C@H](CCCCNC(=O)[C@H](Cc1ccc(O)cc1)NC(=O)CCS[C@H]1O[C@H](CO)[C@@H](O)[C@H](O)[C@@H]1O)NC(=O)[C@H](Cc1ccc(O)cc1)NC(=O)CCS[C@@H]1O[C@@H](CO)[C@H](O)[C@@H](O)[C@H]1O	14.2	3.6	93 µM
CO[C@H]1O[C@H](CO)[C@@H](O)[C@H](O)[C@@H]1O	1	1	1320 µM
NC(=O)[C@H](CSSC[C@H](NC(=O)[C@H](Cc1ccc(O)cc1)NC(=O)CCS[C@H]1O[C@H](CO)[C@@H](O)[C@H](O)[C@@H]1O)C(N)=O)NC(=O)[C@H](Cc1ccc(O)cc1)NC(=O)CCS[C@H]1O[C@H](CO)[C@@H](O)[C@H](O)[C@@H]1O (I: [Mpa](αMan)-Tyr-Cys-NH2 / II: [Mpa](αMan)-Tyr-Cys-NH2; disulfide I:3-II:3)	12.7	6.4	104 µM
OC[C@H]1OC(O)[C@@H](O)[C@@H](O)[C@@H]1O (stereo partly drawn) [D-MANNOSE]	0.13	0.13	10500 µM
NC(=O)[C@H](CCCCNC(=O)[C@H](Cc1ccc(O)cc1)NC(=O)CCS[C@H]1O[C@H](CO)[C@@H](O)[C@H](O)[C@@H]1O)NC(=O)[C@H](Cc1ccc(O)cc1)NC(=O)CCS[C@@H]1O[C@@H](CO)[C@H](O)[C@@H](O)[C@H]1O	8.8	4.4	150 µM

These reach a lower IC50 [3]. Values come first.

Ratio IC50 [1]	Ratio IC50 [2]	IC50 [3]	SMILES
25.4	6.4	52 µM	NC(=O)[C@H](CCCCNC(=O)[C@H](CCCCNC(=O)[C@H](Cc1ccc(O)cc1)NC(=O)CCS[C@H]1O[C@H](CO)[C@@H](O)[C@H](O)[C@@H]1O)NC(=O)[C@H](Cc1ccc(O)cc1)NC(=O)CCS[C@@H]1O[C@@H](CO)[C@H](O)[C@@H](O)[C@H]1O)NC(=O)[C@H](CCCCNC(=O)[C@H](Cc1ccc(O)cc1)NC(=O)CCS[C@H]1O[C@H](CO)[C@@H](O)[C@H](O)[C@@H]1O)NC(=O)[C@H](Cc1ccc(O)cc1)NC(=O)CCS[C@@H]1O[C@@H](CO)[C@H](O)[C@@H](O)[C@H]1O
20.6	5.2	64 µM	NC(=O)[C@H](CCCCNC(=O)[C@H](CO)NC(=O)[C@H](CCCCNC(=O)[C@H](Cc1ccc(O)cc1)NC(=O)CCS[C@@H]1O[C@@H](CO)[C@H](O)[C@@H](O)[C@H]1O)NC(=O)[C@H](Cc1ccc(O)cc1)NC(=O)CCS[C@H]1O[C@H](CO)[C@@H](O)[C@H](O)[C@@H]1O)NC(=O)[C@H](CO)NC(=O)[C@H](CCCCNC(=O)[C@H](Cc1ccc(O)cc1)NC(=O)CCS[C@H]1O[C@H](CO)[C@@H](O)[C@H](O)[C@@H]1O)NC(=O)[C@H](Cc1ccc(O)cc1)NC(=O)CCS[C@H]1O[C@H](CO)[C@@H](O)[C@H](O)[C@@H]1O
25.4	6.4	52 µM	NC(=O)[C@H](CSSC[C@H](NC(=O)[C@H](CCCCNC(=O)[C@H](Cc1ccc(O)cc1)NC(=O)CCS[C@H]1O[C@H](CO)[C@@H](O)[C@H](O)[C@@H]1O)NC(=O)[C@H](Cc1ccc(O)cc1)NC(=O)CCS[C@@H]1O[C@@H](CO)[C@H](O)[C@@H](O)[C@H]1O)C(N)=O)NC(=O)[C@H](CCCCNC(=O)[C@H](Cc1ccc(O)cc1)NC(=O)CCS[C@H]1O[C@H](CO)[C@@H](O)[C@H](O)[C@@H]1O)NC(=O)[C@H](Cc1ccc(O)cc1)NC(=O)CCS[C@@H]1O[C@@H](CO)[C@H](O)[C@@H](O)[C@H]1O
455	57	2.9 µM	NC(=O)[C@H](CCCCNC(=O)[C@H](CCCCNC(=O)[C@H](CCCCNC(=O)[C@H](Cc1ccc(O)cc1)NC(=O)CCS[C@H]1O[C@H](CO)[C@@H](O)[C@H](O)[C@@H]1O)NC(=O)[C@H](Cc1ccc(O)cc1)NC(=O)CCS[C@@H]1O[C@@H](CO)[C@H](O)[C@@H](O)[C@H]1O)NC(=O)[C@H](CCCCNC(=O)[C@H](Cc1ccc(O)cc1)NC(=O)CCS[C@@H]1O[C@@H](CO)[C@H](O)[C@@H](O)[C@H]1O)NC(=O)[C@H](Cc1ccc(O)cc1)NC(=O)CCS[C@@H]1O[C@@H](CO)[C@H](O)[C@@H](O)[C@H]1O)NC(=O)[C@H](CCCCNC(=O)[C@H](CCCCNC(=O)[C@H](Cc1ccc(O)cc1)NC(=O)CCS[C@@H]1O[C@@H](CO)[C@H](O)[C@@H](O)[C@H]1O)NC(=O)[C@H](Cc1ccc(O)cc1)NC(=O)CCS[C@H]1O[C@H](CO)[C@@H](O)[C@H](O)[C@@H]1O)NC(=O)[C@H](CCCCNC(=O)[C@H](Cc1ccc(O)cc1)NC(=O)CCS[C@H]1O[C@H](CO)[C@@H](O)[C@H](O)[C@@H]1O)NC(=O)[C@H](Cc1ccc(O)cc1)NC(=O)CCS[C@H]1O[C@H](CO)[C@@H](O)[C@H](O)[C@@H]1O
22	5.5	60 µM	NC(=O)[C@H](CCCCNC(=O)[C@H](CCC(=O)O)NC(=O)[C@H](CCCCNC(=O)[C@H](Cc1ccc(O)cc1)NC(=O)CCS[C@@H]1O[C@@H](CO)[C@H](O)[C@@H](O)[C@H]1O)NC(=O)[C@H](Cc1ccc(O)cc1)NC(=O)CCS[C@H]1O[C@H](CO)[C@@H](O)[C@H](O)[C@@H]1O)NC(=O)[C@H](CCC(=O)O)NC(=O)[C@H](CCCCNC(=O)[C@H](Cc1ccc(O)cc1)NC(=O)CCS[C@H]1O[C@H](CO)[C@@H](O)[C@H](O)[C@@H]1O)NC(=O)[C@H](Cc1ccc(O)cc1)NC(=O)CCS[C@H]1O[C@H](CO)[C@@H](O)[C@H](O)[C@@H]1O
21.3	5.3	62 µM	N=C(N)NCCC[C@H](NC(=O)[C@H](CCCCNC(=O)[C@H](CCCCNC(=O)[C@H](Cc1ccc(O)cc1)NC(=O)CCS[C@H]1O[C@H](CO)[C@@H](O)[C@H](O)[C@@H]1O)NC(=O)[C@H](Cc1ccc(O)cc1)NC(=O)CCS[C@@H]1O[C@@H](CO)[C@H](O)[C@@H](O)[C@H]1O)NC(=O)[C@H](CCCCNC(=O)[C@H](Cc1ccc(O)cc1)NC(=O)CCS[C@H]1O[C@H](CO)[C@@H](O)[C@H](O)[C@@H]1O)NC(=O)[C@H](Cc1ccc(O)cc1)NC(=O)CCS[C@@H]1O[C@@H](CO)[C@H](O)[C@@H](O)[C@H]1O)C(N)=O
660	83	2 µM	NC(=O)[C@H](CSSC[C@H](NC(=O)[C@H](CCCCNC(=O)[C@H](CCCCNC(=O)[C@H](Cc1ccc(O)cc1)NC(=O)CCS[C@H]1O[C@H](CO)[C@@H](O)[C@H](O)[C@@H]1O)NC(=O)[C@H](Cc1ccc(O)cc1)NC(=O)CCS[C@@H]1O[C@@H](CO)[C@H](O)[C@@H](O)[C@H]1O)NC(=O)[C@H](CCCCNC(=O)[C@H](Cc1ccc(O)cc1)NC(=O)CCS[C@H]1O[C@H](CO)[C@@H](O)[C@H](O)[C@@H]1O)NC(=O)[C@H](Cc1ccc(O)cc1)NC(=O)CCS[C@@H]1O[C@@H](CO)[C@H](O)[C@@H](O)[C@H]1O)C(N)=O)NC(=O)[C@H](CCCCNC(=O)[C@H](CCCCNC(=O)[C@H](Cc1ccc(O)cc1)NC(=O)CCS[C@H]1O[C@H](CO)[C@@H](O)[C@H](O)[C@@H]1O)NC(=O)[C@H](Cc1ccc(O)cc1)NC(=O)CCS[C@@H]1O[C@@H](CO)[C@H](O)[C@@H](O)[C@H]1O)NC(=O)[C@H](CCCCNC(=O)[C@H](Cc1ccc(O)cc1)NC(=O)CCS[C@H]1O[C@H](CO)[C@@H](O)[C@H](O)[C@@H]1O)NC(=O)[C@H](Cc1ccc(O)cc1)NC(=O)CCS[C@@H]1O[C@@H](CO)[C@H](O)[C@@H](O)[C@H]1O
24	6	55 µM	NC(=O)[C@H](CO)NC(=O)[C@H](CCCCNC(=O)[C@H](CCCCNC(=O)[C@H](Cc1ccc(O)cc1)NC(=O)CCS[C@H]1O[C@H](CO)[C@@H](O)[C@H](O)[C@@H]1O)NC(=O)[C@H](Cc1ccc(O)cc1)NC(=O)CCS[C@@H]1O[C@@H](CO)[C@H](O)[C@@H](O)[C@H]1O)NC(=O)[C@H](CCCCNC(=O)[C@H](Cc1ccc(O)cc1)NC(=O)CCS[C@H]1O[C@H](CO)[C@@H](O)[C@H](O)[C@@H]1O)NC(=O)[C@H](Cc1ccc(O)cc1)NC(=O)CCS[C@@H]1O[C@@H](CO)[C@H](O)[C@@H](O)[C@H]1O
